Results from ChEMBL document CHEMBL1148704, “First total synthesis of protoapigenone and its analogues as potent cytotoxic agents” (J Med Chem, 2007).
pIC50: −log10 of the molar value.

Assays:
A549 = assay: Cytotoxicity against human A549 cells after 72 hrs by MTT colorimetric method; type: functional, cell-based; conditions: A549, 72 h
How it was run: (§1)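 Cell lines from ATCC, grown in RPMI-1640 with 10% FBS, 100 U/mL penicillin and 100 µg/mL streptomycin at 37 °C, humidified 5% CO₂. Seeded at 5000-10000 cells/well, treated on day two for 72 h. Attached cells then given MTT (0.5 mg/mL, 1 h), formazan solubilized in DMSO, colorimetric readout. IC₅₀ values reported.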

MCF7 = assay: Cytotoxicity against human MCF7 cells after 72 hrs by MTT colorimetric method; type: functional, cell-based; conditions: MCF7, 72 h; how it was run: as §1
HepG2 = assay: Cytotoxicity against human HepG2 cells after 72 hrs by MTT colorimetric method; type: functional, cell-based; conditions: HepG2, 72 h
MDA-MB-231 = assay: Cytotoxicity against human MDA-MB-231 cells after 72 hrs by MTT colorimetric method; type: functional, cell-based; conditions: MDA-MB-231, 72 h; how it was run: as §1
[1] = Cytotoxicity against human Hep3B cells after 72 hrs by MTT colorimetric method; type: functional, cell-based, Hep 3B2; how it was run: as §1

O=C1C=CC(O)(c2cc(=O)c3c(ccc4ccccc43)o2)C=C1
pIC50 (A549): 5.74 | pIC50 (MCF7): 6.18 | pIC50 (HepG2): 5.45 | pIC50 (MDA-MB-231): 6.41 | pIC50 [1]: 6.52

COc1cccc2c1C(=O)c1c(O)c3c(c(O)c1C2=O)C[C@@](O)(C(=O)CO)C[C@@H]3O[C@H]1C[C@H](N)[C@H](O)[C@H](C)O1 [DOXORUBICIN]
pIC50 (A549): 6.44 | pIC50 (MCF7): 6.13 | pIC50 (MDA-MB-231): 6.85 | pIC50 [1]: 6.21

O=C1C=CC(O)(c2cc(=O)c3c(O)cccc3o2)C=C1
pIC50 (A549): 5.29 | pIC50 (MCF7): 5.46 | pIC50 (HepG2): 5.30 | pIC50 (MDA-MB-231): 6.17 | pIC50 [1]: 5.89

O=C1C=CC(O)(c2cc(=O)c3c(O)cc(O)cc3o2)C=C1 [PROTOAPIGENONE]
pIC50 (A549): 4.86 | pIC50 (MCF7): 5.43 | pIC50 (HepG2): 5.09 | pIC50 (MDA-MB-231): 5.84 | pIC50 [1]: 5.64

COC1(c2cc(=O)c3c(O)cccc3o2)C=CC(=O)C=C1
pIC50 (A549): 4.24 | pIC50 (MCF7): 5.26 | pIC50 (HepG2): 4.57 | pIC50 (MDA-MB-231): 5.72 | pIC50 [1]: 5.63

COC1(c2cc(=O)c3ccc4ccccc4c3o2)C=CC(=O)C=C1
pIC50 (A549): 4.55 | pIC50 (MCF7): 5.53 | pIC50 (HepG2): 4.84 | pIC50 (MDA-MB-231): 5.97 | pIC50 [1]: 6.22

COc1cc(OC)c2c(=O)cc(C3(O)C=CC(=O)C=C3)oc2c1
pIC50 (A549): 5.90 | pIC50 (MCF7): 5.92 | pIC50 (HepG2): 5.30 | pIC50 (MDA-MB-231): 6.27 | pIC50 [1]: 6.17

COc1cc(OC)c2c(=O)cc(C3(OC)C=CC(=O)C=C3)oc2c1
pIC50 (A549): < 4.21 | pIC50 (MCF7): 5.38 | pIC50 (HepG2): 4.57 | pIC50 (MDA-MB-231): 5.33 | pIC50 [1]: 5.42

COCOc1cc(O)c2c(=O)cc(C3(O)C=CC(=O)C=C3)oc2c1
pIC50 (A549): 4.61 | pIC50 (MCF7): 5.28 | pIC50 (HepG2): 4.81 | pIC50 (MDA-MB-231): 5.76 | pIC50 [1]: 5.62

COC1(c2cc(=O)c3c(ccc4ccccc43)o2)C=CC(=O)C=C1
pIC50 (A549): 4.59 | pIC50 (MCF7): 5.57 | pIC50 (HepG2): 5.00 | pIC50 (MDA-MB-231): 5.94 | pIC50 [1]: 5.96

O=C1C=CC(O)(c2cc(=O)c3ccccc3o2)C=C1
pIC50 (A549): 5.28 | pIC50 (MCF7): 5.76 | pIC50 (HepG2): 5.17 | pIC50 (MDA-MB-231): 6.15 | pIC50 [1]: 5.90

COc1cc(O)c2c(=O)cc(C3(O)C=CC(=O)C=C3)oc2c1
pIC50 (A549): 5.51 | pIC50 (MCF7): 5.77 | pIC50 (HepG2): 6.24 | pIC50 (MDA-MB-231): 6.37 | pIC50 [1]: 6.17

COC1(c2cc(=O)c3ccccc3o2)C=CC(=O)C=C1
pIC50 (A549): < 4.13 | pIC50 (MCF7): 5.10 | pIC50 (HepG2): 4.39 | pIC50 (MDA-MB-231): 5.26 | pIC50 [1]: 5.27
